According to ChEMBL document CHEMBL1165950, “Design and synthesis of new potent anticancer pyrazoles with high FLT3 kinase inhibitory selectivity” (Bioorg Med Chem, 2010):

Assays:
Format in all cases: functional
A549 [1] = test: Growth inhibition of human A549 cells after 48 hrs by sulforhodamine B assay; details: A549, 48 h
In short: (§1)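 NCI five-dose SRB assay in RPMI 1640 with 5% FBS and 2 mM L-glutamine. Cells were preincubated 24 h, then exposed 48 h at 37 °C to five concentrations (10-fold or half-log serial dilutions from DMSO stocks). TCA fixation, SRB staining, and absorbance at 515 nm followed. IC50 was taken where [(Ti−Tz)/(C−Tz)]×100 = 50, with Tz as time-zero cell density.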

SK-MEL-5 = test: Growth inhibition of human SK-MEL-5 cells after 48 hrs by sulforhodamine B assay; details: SK-MEL-5, 48 h
In short: (§2)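 NCI 60-cell screen, five-dose mode. Cells grown in RPMI 1640 with 5% FBS and 2 mM L-glutamine and plated at 5000-40,000 cells/well according to doubling time. After 24 h preincubation, a Tz plate was TCA-fixed. Five concentrations (10-fold or 1/2 log dilutions) were applied for 48 h at 37 °C. SRB staining read at 515 nm. IC50 taken from [(Ti-Tz)/(C-Tz)]×100 = 50.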

TK-10 = test: Cytotoxicity against human TK10 cells assessed as cell growth at 10 uM; details: read-out: Activity
In short: (§3)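 NCI-60 screen: cells grown in RPMI 1640 with 5% FBS and 2 mM L-glutamine, plated at 5000–40,000 cells/well according to doubling time, and preincubated 24 h at 37 °C, 5% CO2. The single 10 µM dose (DMSO stock) was added, then incubated 48 h. Cells were TCA-fixed and stained with 0.4% SRB, read at 515 nm, and growth % calculated against time-zero and control plates.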

IGROV-1 = test: Cytotoxicity against human IGROV1 cells assessed as cell growth at 0.001 uM after 48 hrs by sulforhodamine B assay; details: IGROV-1, 48 h, read-out: Activity
SK-MEL-2 = test: Cytotoxicity against human SK-MEL-2 cells assessed as cell growth at 100 nM after 48 hrs by sulforhodamine B assay; details: SK-MEL-2, 48 h, read-out: Activity
MDA-MB-231 [2] = test: Cytotoxicity against human MDA-MB-231 cells assessed as cell growth at 100 nM after 48 hrs by sulforhodamine B assay; details: MDA-MB-231, 48 h, read-out: Activity
HCT-15 = test: Cytotoxicity against human HCT15 cells assessed as cell growth at 100 nM after 48 hrs by sulforhodamine B assay; details: HCT-15, 48 h, read-out: Activity
NCI-H522 = test: Cytotoxicity against human NCI-H522 cells assessed as cell growth at 10 uM; details: read-out: Activity; in short: as §3
786-0 = test: Cytotoxicity against human 786-0 cells assessed as cell growth at 0.01 uM after 48 hrs by sulforhodamine B assay; details: 786-0, 48 h, read-out: Activity
In short: (§4)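 NCI-60 five-dose screen. Cells were grown in RPMI 1640 with 5% FBS and 2 mM L-glutamine, plated at 5000–40,000 cells/well and preincubated for 24 h. Time-zero plates were TCA-fixed. DMSO-solubilized drug was added at five concentrations (10-fold or ½-log serial dilutions) for 48 h at 37 °C, 5% CO2. Cells were TCA-fixed, stained with 0.4% SRB and read at 515 nm. Percent growth used time-zero, control and test absorbances.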

[3] = Growth inhibition of human NCI60 cells at 10 uM after 48 hrs by sulforhodamine B assay relative to control; details: NCI60, 48 h, read-out: GI
In short: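 Single-dose NCI screen at 10 µM across the 60-line panel, 48 h exposure at 37 °C after a 24 h preincubation. Adherent cells were fixed with cold TCA and stained with 0.4% SRB, and absorbance was read at 515 nm. Inhibition % was taken as 100 minus growth %, and the mean across all lines was reported.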

MDA-MB-231 [4] = test: Cytotoxicity against human MDA-MB-231 cells assessed as cell growth at 10 uM after 48 hrs by sulforhodamine B assay; details: MDA-MB-231, 48 h, read-out: Activity
SNB-75 [5] = test: Cytotoxicity against human SNB75 cells assessed as cell growth at 0.01 uM after 48 hrs by sulforhodamine B assay; details: SNB-75, 48 h, read-out: Activity
UO-31 = test: Growth inhibition of human UO31 cells after 48 hrs by sulforhodamine B assay; details: UO-31, 48 h; in short: as §2
BT-549 [6] = test: Cytotoxicity against human BT549 cells assessed as cell growth at 0.01 uM after 48 hrs by sulforhodamine B assay; details: BT-549, 48 h, read-out: Activity; in short: as §4
COLO 205 = test: Cytotoxicity against human COLO205 cells assessed as cell growth at 1 uM after 48 hrs by sulforhodamine B assay; details: COLO 205, 48 h, read-out: Activity; in short: as §4
A549 [7] = test: Cytotoxicity against human A549 cells assessed as cell growth at 10 uM; details: read-out: Activity
In short: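 Single-dose NCI-60 screen at 10 µM. Cells were grown in RPMI 1640 with 5% FBS and 2 mM L-glutamine, then treated for 48 h at 37 °C. Protein was measured by SRB staining with absorbance at 515 nm. Percentage growth was recorded, and inhibition percentage was calculated as 100 minus growth percentage.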

A549 [8] = test: Cytotoxicity against human A549 cells assessed as cell growth at 0.01 uM after 48 hrs by sulforhodamine B assay; details: A549, 48 h, read-out: Activity; in short: as §4
[9] = Cytotoxicity against human Hs 578T cells assessed as cell growth at 0.001 uM after 48 hrs by sulforhodamine B assay; details: read-out: Activity
NCI-H23 [10] = test: Cytotoxicity against human NCI-H23 cells assessed as cell growth at 1 uM after 48 hrs by sulforhodamine B assay; details: NCI-H23, 48 h, read-out: Activity
SW-620 = test: Cytotoxicity against human SW620 cells assessed as cell growth at 0.001 uM after 48 hrs by sulforhodamine B assay; details: SW-620, 48 h, read-out: Activity
KM12 = test: Cytotoxicity against human KM12 cells assessed as cell growth at 0.001 uM after 48 hrs by sulforhodamine B assay; details: KM12, 48 h, read-out: Activity
SK-MEL-28 = test: Cytotoxicity against human SK-MEL-28 cells assessed as cell growth at 0.01 uM after 48 hrs by sulforhodamine B assay; details: SK-MEL-28, 48 h, read-out: Activity
SNB-75 [11] = test: Cytotoxicity against human SNB75 cells assessed as cell growth at 1 uM after 48 hrs by sulforhodamine B assay; details: SNB-75, 48 h, read-out: Activity
EKVX = test: Cytotoxicity against human EKVX cells assessed as cell growth at 1 uM after 48 hrs by sulforhodamine B assay; details: read-out: Activity
HOP-62 = test: Cytotoxicity against human HOP62 cells assessed as cell growth at 100 nM after 48 hrs by sulforhodamine B assay; details: HOP-62, 48 h, read-out: Activity
BT-549 [12] = test: Growth inhibition of human BT549 cells after 48 hrs by sulforhodamine B assay; details: BT-549, 48 h; in short: as §1
NCI-H23 [13] = test: Cytotoxicity against human NCI-H23 cells assessed as cell growth at 10 uM; details: read-out: Activity; in short: as §3
[14] = read-out: LC50 (the source's name)

## Cc1cc(O)cc(-c2nn(CC#N)cc2-c2ccnc(-c3ccc(Oc4ccccc4)cc3)c2)c1
A549 [1]
  GI50: 2 µM
  LC50: 24.7 µM
  TGI: 5.07 µM
SK-MEL-5
  GI50: 2.93 µM
  TGI: 9.9 µM
SK-MEL-5; [14]
  CC50: 31.5 µM
TK-10
  growth at 10 µM: 47.2%
IGROV-1
  growth at 0.001 µM: 98%
SK-MEL-2
  growth at 0.1 µM: 101%
MDA-MB-231 [2]
  growth at 0.1 µM: 85%
HCT-15
  growth at 0.1 µM: 91%
NCI-H522
  growth at 10 µM: 36%
786-0
  growth at 0.01 µM: 95%
[3]
  inhibition of growth at 10 µM: 46.6%
MDA-MB-231 [4]
  growth at 10 µM: -62%
SNB-75 [5]
  growth at 0.01 µM: 79%
UO-31
  GI50: 2.18 µM
  TGI: 6.54 µM
UO-31; [14]
  CC50: 31.7 µM
BT-549 [6]
  growth at 0.01 µM: 91%
COLO 205
  growth at 1 µM: -94%
A549 [7]
  growth at 10 µM: 42%
A549 [8]
  growth at 0.01 µM: 88%
[9]
  growth at 0.001 µM: 103%
NCI-H23 [10]
  growth at 1 µM: -64%
SW-620
  growth at 0.001 µM: 93%
KM12
  growth at 0.001 µM: 91%
SK-MEL-28
  growth at 0.01 µM: 94%
SNB-75 [11]
  growth at 1 µM: 30%
EKVX
  growth at 1 µM: -4%
HOP-62
  growth at 0.1 µM: 101%
BT-549 [12]
  GI50: 2.66 µM
  TGI: 11.2 µM
BT-549 [12]; [14]
  CC50: 43.1 µM
NCI-H23 [13]
  growth at 10 µM: 42.6%
